# Sampled rows, rich in hits. Any-hit rate of the full collection: about 2.2%.
# BaF3 parental: parental Ba/F3 cell viability inhibition, counter-screen for JAK2V617F inhibitor project, murine pro-B, CellTiter-Glo luminescence. CellTiter-Glo ATP luminescence. inhibition, % at 5.6 µM. hit rate 1.1% among 220,000. AID 1486, 2009;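 active means inhibition above a per-campaign cutoff, the mean inhibition of all tested compounds plus 3 SD, cut at about 27% in these data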
# MT stabilizer: microtubule stabilizers in HeLa cells, primary screen, imaging, high-content imaging; % tubulin-high responders, % at 10 µM; HeLa tubulin immunostaining HCS, 24 h; share of cells brighter than vehicle mean+2SD; hit rate 0.83% among 200,000;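 active means plate Z-score above 3 for both tubulin-high and condensed-nucleus cell shares, with cell loss under 80%, at 10 µM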;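 further: anti alpha tubulin signal scored within the nucleus-defined area of each cell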
# b-catenin transl: modulators of beta-catenin nuclear translocation, primary screen, imaging, HeLa cells, immunofluorescence, high-content | AID 1665, 2009 | hit rate 0.3% among 190,000 | nuclear translocation activity, % at 5 µM;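 active means nuclear translocation activity above 50% at 5 µM, with a well cell count of 50 or more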;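 further: per-cell ratio of nuclear to cytoplasmic median beta-catenin stain intensity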
#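 Test system: HeLa cells, endogenous beta-catenin; Compound: single 5 µM dose plus 0.02–20 µM confirmation series; Times: compound exposure 24 h at 37°C; Signal: fluorescence imaging of beta-catenin antibody stain plus DAPI; Read-out: % activation, nuclear-to-cytoplasmic median beta-catenin signal ratio per cell.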
# APP transl inh: inhibitors of APP translation via 5'UTR reporter, primary screen, APP 5'UTR luciferase, SH-SY5Y cells; AID 1285, 2008; inhibition, % at 2 µM; hit rate 0.82% among 190,000; SH-SY5Y APP 5'UTR-luciferase reporter, luminescence;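 active means inhibition above a set limit, derived from the sample mean plus 3 SD, cut at about 45% in these data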
# IEC-6 tox: cytotoxicity in IEC-6 intestinal epithelial cells, primary screen, cytotoxicity control for KLF5 inhibitor project, cell-based, luminescence. IEC-6 cytotoxicity, luminescence viability. inhibition, % at 5 µM. hit rate 0.78% among 290,000; in the data active means inhibition above about 22%
# Ba/F3 V617F tox: reduced viability of JAK2V617F-dependent Ba/F3 cells, primary screen, JAK2V617F inhibitor project, cell-based, Ba/F3 EpoR-JAK2V617F, luminescence | ATP luminescence | inhibition, % at 5.6 µM | hit rate 1.1% among 220,000;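 active means inhibition above the campaign mean plus 3 SD over all tested compounds, cut at about 24% in these data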;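 further: cytokine-independent growth of Ba/F3 cells driven by EpoR plus mutant JAK2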
# Hits are given with their value; 0 = inactive; - = not tested or not shown.
SMILES,BaF3 parental,MT stabilizer,b-catenin transl,APP transl inh,IEC-6 tox,Ba/F3 V617F tox
CC1(C)CC2(CCO1)OC(=O)CC2C(=O)Nc1ccccc1Cl (centres undefined),90,0,0,0,0,0
CC1=NN(c2nc3ccccc3[nH]2)C(=O)C1Cc1ccccc1 (centres undefined),81,-,0,-,0,97
O=C(O)CSCC(=O)Nc1ccc(C2CCCCC2)cc1,0,0,0,68,0,0
COC(=O)c1cc(C(=O)N2CCN(c3ncccn3)CC2)cc([N+](=O)[O-])c1,-,-,-,-,0,-
O=C(N/N=C/c1ccc(Cl)cc1)c1ccc2c(c1)OCO2,-,-,-,-,0,-
COc1ccc(/C(C)=N/OC/C(O)=C(\C#N)c2nc3ccccc3[nH]2)c(OC)c1,0,0,0,0,0,0
COC(=O)c1cc(C(=O)N2CCN(c3ccccc3OC)CC2)cc([N+](=O)[O-])c1,71,27,70,92,69,67
COc1ccc(-c2noc(CNC(=O)c3ccoc3C)n2)cc1OC,-,-,-,-,0,-
CC1=CC(C)(C)[N+](C)(C)c2ccc(C)cc21,42,0,0,0,0,29
O=C(N/N=C/c1c[nH]c2ccc(Br)cc12)c1ccc2c(c1)OCO2,0,44,73,0,0,0
CC(=O)Nc1ccc(S(=O)(=O)NC(CSc2ccc(C(=O)O)cc2[N+](=O)[O-])C(=O)O)cc1 (centres undefined),-,-,-,-,0,-
Cc1cc(C)cc(OCc2nc3ncc(Br)cc3[nH]2)c1,0,34,-,0,0,0
O=C(O)c1ccc(N/N=C/c2cc3cc4c(cc3nc2Cl)OCCO4)cc1,0,-,0,-,0,0
Cc1cccc(CS(=O)(=O)Cc2ccc(C(=O)NC3CCCC3)o2)c1,-,-,-,-,0,-
CCOc1ccc(/C=C/C(=O)Nc2ccc(OC)cc2[N+](=O)[O-])cc1,0,0,0,0,0,0
CC(=O)Nc1cccc(C(=O)/C=C/c2ccc(F)cc2)c1,0,0,0,0,0,0
CCC(c1nnc(SCC(=O)Nc2ccc(C(=O)N(C)C)cc2)n1Cc1ccccc1)N(C)C (centres undefined),-,-,-,-,0,-
COc1ccc(/C=N/NC(=O)c2cc3cc(OC)c(OC)cc3[nH]2)cc1,-,-,-,-,0,-
Clc1ccc(Cn2ncc3c(NCc4ccco4)ncnc32)c(Cl)c1,0,46,-,0,28,0
CC(C)(C)c1ccc(NC(=O)C2CCCN(c3cnccn3)C2)cc1 (centres undefined),-,-,-,-,0,-
O=C(Cn1ncnn1)OCc1ccccc1Cl,0,0,0,68,0,0
CN(C)c1nc(N/N=C/c2ccccc2O)nc(Nc2ccc(F)cc2)n1,0,0,0,48,0,0
COc1ccc(-c2noc(-c3cccs3)n2)cc1OC,0,-,0,-,0,0
CC(C(=O)Nc1ccccc1-c1ccccc1)N(C)Cc1nc2ccccc2c(=O)[nH]1 (centres undefined),0,24,0,0,0,0
CCC(=O)Nc1cccc(C(=O)/C=C/c2cc(Br)ccc2OC)c1,0,0,0,75,0,0
SMILES,BaF3 parental,MT stabilizer,b-catenin transl,APP transl inh,IEC-6 tox,Ba/F3 V617F tox
Oc1ccc(Nc2nc(N3CCCC3)c3ccccc3n2)cc1,61,0,0,0,0,48
O=[N+]([O-])c1cccc(-c2cc3cccc[n+]3cc2-c2cccc([N+](=O)[O-])c2)c1,0,0,-,0,0,0
CCN(CC)CCOC(=O)c1ccc(NC(=O)c2ccc(Cl)c(S(=O)(=O)N3CCCCCC3)c2)cc1,0,25,0,0,0,0
O=C(NNc1c2ccccc2nc2ccccc12)c1ccc(O)cc1,65,0,0,0,0,49
COc1cc(C2C(C#N)=C(N)Oc3cc(O)ccc32)cc2c1OCO2 (centres undefined),0,16,0,0,0,0
N#Cc1c(-c2ccccc2)cc(-c2cccs2)nc1SCC(=O)O,-,-,-,-,0,-
COc1ccc(COc2cc(-c3cccc(OC)c3)nc3ccc(NC(=O)c4ccc(C)cc4)cc23)cc1,0,0,-,0,0,0
COc1ccc(OCC(=O)Nc2ccc(N3CCN(C(=O)c4ccco4)CC3)cc2)cc1,90,0,0,0,0,0
COc1ccc(Nc2nc(N3CCCCC3)c3ccccc3n2)cc1,35,0,0,0,0,0

# Assay outcomes deposited in PubChem BioAssay by several laboratories.
